Measured values reported in ChEMBL document CHEMBL1126600, “A trans-platinum complex showing higher antitumor activity than the cis congeners” (J Med Chem, 1993).

What was measured:
Assay type in all cases: functional, cell-based
Conditions in all cases: Mus musculus
P388 [1] = assay: Effect was evaluated by implanting P388 cells into B6D2F1 mice and treated for 1-7 days at 2 umol/ Kg dose
Summary of the method: (§1)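 P388 or P388/DDP leukemia cells (10^6/mouse) implanted ip into B6D2F1 mice on day 0; 6 animals/group, 8 untreated controls. Complexes dissolved in water just before use, given ip. Read-out %T/C = median survival time ×100 of treated vs untreated; >125% taken as significant. P388/DDP subline raised in vivo by serial passage with single ip cis-DDP (20 µmol/kg) 2 days after implantation.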

P388 [2] = assay: Effect was evaluated by implanting P388/DDP leukemia cells into B6D2F1 mice and treated for 1 day at 193 umol/ Kg dose; summary of the method: as §1
P388 [3] = assay: Effect was evaluated by implanting P388/DDP leukemia cells into B6D2F1 mice and treated for 1-7 days at 2 umol/ Kg dose; summary of the method: as §1
P388 [4] = assay: Inhibitory effect was evaluated on the growth of P388 cells
Summary of the method: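 P388 cells (10^5 cells/mL, exponential growth) exposed to the platinum complexes at increasing concentrations for 1 h at 37 °C, drug removed, then grown 48 h more; cell number and viability counted by trypan blue exclusion. ID50 = 50% growth-inhibitory concentration; five experiments, each in triplicate, mean ± standard deviation.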

P388 [5] = assay: Effect was evaluated by implanting P388 cells into B6D2F1 mice and treated for 1 day at 26 umol/ Kg dose; summary of the method: as §1
P388 [6] = assay: Effect was evaluated by implanting P388 cells into B6D2F1 mice and treated for 1 day at 193 umol/ Kg dose; summary of the method: as §1

Sequence | T/C (P388 [1]) | T/C (P388 [2]) | T/C (P388 [3]) | ID50 (P388 [4]) | T/C (P388 [5]) | T/C (P388 [6])
CISPLATIN | 203% | 95% | 90% | 2.05 µM | 202% | –
TRANSPLATIN | – | 107% | – | 85 µM | – | 105%
